OX1R antag-1 = blocks the human orexin 1 receptor. CHO/OX1R cells, Fluo-8 calcium fluorescence, orexin A. inhibition, % at 5 µM. 330,000 compounds, 0.43% hits. AID 434989;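 active = inhibition above its plate's threshold, mean inhibition of all tested compounds on the plate plus 3 SD, cut at about 37% in these data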;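 also: 0% = orexin A challenge wells and 100% = SB-334867-A antagonist wells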
Target sequence (O43613 whole entry, looked up): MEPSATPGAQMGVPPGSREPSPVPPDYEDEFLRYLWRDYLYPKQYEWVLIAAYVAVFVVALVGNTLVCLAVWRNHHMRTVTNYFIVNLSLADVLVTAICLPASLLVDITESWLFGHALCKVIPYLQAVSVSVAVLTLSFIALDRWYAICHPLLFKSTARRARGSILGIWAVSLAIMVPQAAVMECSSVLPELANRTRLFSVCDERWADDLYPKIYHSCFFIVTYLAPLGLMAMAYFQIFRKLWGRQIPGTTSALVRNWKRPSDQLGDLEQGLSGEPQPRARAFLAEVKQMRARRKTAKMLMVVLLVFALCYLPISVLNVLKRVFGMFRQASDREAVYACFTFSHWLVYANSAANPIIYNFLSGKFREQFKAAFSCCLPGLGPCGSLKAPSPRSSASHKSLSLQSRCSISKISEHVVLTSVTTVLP
OX1R antag-2 = OX1R (human) antagonism; O43613; 330,000 compounds, 1.8% hits; AID 485270; OX1R-expressing cells, FRET antagonist read-out; inhibition, % at 6.6 µM; in the data active = inhibition mostly above about 38%, no sharp cut-off; inactive = mostly below about 40%;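 also: 0% = agonist challenge alone and 100% = reference antagonist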
CHO parental Ca = counter-screen for OX1R antagonists: effect in parental CHO cells. parental CHO-K1, ATP-induced calcium, Fluo-8 fluorescence. inhibition, % at 5.6 µM. 330,000 compounds, 0.63% hits. AID 463079;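 active = inhibition above that plate's mean sample inhibition plus 3 SD, cut at about 26% in these data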;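 also: 0% = ATP-challenged DMSO wells and 100% = DMSO wells without ATP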
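Assay system: parental CHO cells; Read-out basis: percent inhibition of ATP-evoked calcium rise, normalized to controls; Benchmarks: ATP and no-ATP DMSO wells; Compound dosing: single nominal dose of 5.6 µM per compound; Signal: Fluo-8 calcium dye fluorescence; Also added: ATP as calcium-mobilizing challenge; Repeats: singlicate.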
TAAR1 ag = human TAAR1 agonism. activation, % at 3 µM. CHO RD-HGA16 TAAR1, Fluo-8 calcium fluorescence; vehicle wells 0%, saturating PEA agonist 100%. 360,000 compounds, 0.99% hits;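 active = activation above the mean activation of all test compounds in the run plus 3 SD, cut at about 38% in these data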
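System: CHO RD-HGA16 cells carrying human TAAR1 plus Gα16; Incubation: 17-24 h seeding, 75 min 37 °C dye, 30 min RT; Measured by: Fluo-8 fluorescence, 5 s baseline then 140 s kinetic read; Control set: DMSO and PEA EC100; Replication: single well for each compound.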
TAAR1 antag = human TAAR1 antagonism | AID 624466 | Q96RJ0 | inhibition, % at 3 µM | CHO RD-HGA16 TAAR1, Fluo-8 calcium fluorescence, antagonist | 360,000 compounds, 1.5% hits;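 active = inhibition above a per-plate cutoff, the mean inhibition of test compounds on that plate plus 3 SD, cut at about 49% in these data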;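 also: 0% = DMSO plus EC80 beta-PEA response and 100% = DMSO alone without agonist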
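Test system – hTAAR1-expressing CHO RD-HGA16 cells, Gα16-coupled · Reagent – β-PEA at EC80 concentration, post-compound challenge · Compound dosing – 3 µM, single point · Timing – 140 s kinetic read after compound, 140 s after agonist · Detection – Fluo-8 intracellular calcium dye fluorescence, real-time kinetic reads · Control set – DMSO and EC80 PEA controls · Repeats – n of 1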
Starred values were filed as active, the others as inactive; x = no result shown. Hits are enriched below; roughly 4% of the tested compounds scored in any of these assays.

SMILES | OX1R antag-1 | OX1R antag-2 | CHO parental Ca | TAAR1 ag | TAAR1 antag
O=c1ccc2ccc(Oc3ccc([N+](=O)[O-])cc3[N+](=O)[O-])cc2o1 | -11 | 85* | -9 | x | x
O=C1c2ccccc2-c2nnc(-c3ccc(O)cc3)cc21 | 4 | 4 | -9 | 4 | 4
Cc1cc(C)c(OCC(=O)Nc2ccc3c(c2)OCO3)cc1C | -4 | 8 | 44* | 5 | 8
Nc1[nH]c(C(=O)c2ccccc2)c(-c2ccc(Cl)cc2F)c1C(=O)NCCc1c[nH]c2ccccc12 | x | x | x | 3 | 10
Cc1cccc(NC(=O)CSCC(=O)N2CCN(c3cccc(C(F)(F)F)c3)CC2)c1 | 20 | 30* | -24 | 11 | -29
CCN(CC(O)CON=C1c2ccccc2-c2ccccc21)S(=O)(=O)c1ccc(C)cc1 (stereo not given) | 26 | 73* | -20 | 2 | 21
COc1ccccc1NS(=O)(=O)c1ccc(C(=O)N2CCCC(C(F)(F)F)C2)cc1 (stereo not given) | 9 | 16 | -9 | 15 | 8
CN(C)c1nnnn1-c1ccc(OC(F)(F)F)cc1 | 3 | 4 | -7 | 9 | -16
COCCCn1[nH]c2c3c(ccc2c1=O)C(=O)c1ccccc1C3=O | -10 | 75* | -13 | 2 | -4
O=C(c1cc2cc([N+](=O)[O-])ccc2s1)N1CCOCC1 | -4 | 46* | -6 | 6 | 4
CCCOc1ccc(-c2cc(C(=O)NCC3CCCO3)c3ccccc3n2)cc1 (stereo not given) | -34 | 16 | -19 | 12 | 42
COc1ccc([N+](=O)[O-])cc1NC(=O)CSCc1ccc(Br)cc1 | -14 | 29 | 3 | 8 | -13
Cc1nc2ccc(S(=O)(=O)Nc3cccc(-c4nc5cccnc5s4)c3C)cc2s1 | -10 | 25 | 32* | 5 | 59*
Cc1noc(C)c1CSCC(=O)OCc1nnc(-c2ccc([N+](=O)[O-])cc2)o1 | 1 | 47* | -4 | 0 | 7
Cc1ccc(C)c(N2CCN(C(C(=O)NC3CCCC3)c3ccco3)CC2)c1 (stereo not given) | x | x | x | 3 | -26
CCCNC(=O)c1cc2c(c(-c3cccc(-c4ccc(F)cc4)c3)n1)[C@@H](CCO)N(S(=O)C(C)(C)C)C2 (stereo not given in full) | x | x | x | 12 | 49*
OC[C@@H]1CN(Cc2cccc3ccccc23)C[C@H](n2cnc3c(NCc4ccco4)ncnc32)O1 | x | x | x | 20 | 65*
CCCCSc1nc(C)cc(C)c1S(=O)(=O)c1ccccc1C | 23 | 5 | 39* | 10 | 25
CC1Sc2ccc(S(=O)(=O)N3CCC(C(=O)NCc4ccc(Cl)cc4)CC3)cc2NC1=O (stereo not given) | -6 | 5 | 2 | 7 | 15
Cc1ccc(-n2ncc3c(N4CCN(c5ccccc5)CC4)ncnc32)c(C)c1 | -2 | 14 | -2 | 12 | 62*
O=c1c(-c2ccccc2)c(O)c2ccccc2n1-c1ccccc1 | 2 | -1 | 0 | 2 | -9
COC(=O)[C@]12C[C@H](CC(=O)NCCc3ccccc3OC)C(=O)N(Cc3ccc4c(c3)OCO4)C1=C[C@H](C(C)(C)C)O[C@@H]2C | x | x | x | 15 | 2
CC1Sc2ccc(S(=O)(=O)N3CCC(C(=O)Nc4cccc(Cl)c4)CC3)cc2NC1=O (stereo not given) | 30 | 14 | 58* | 4 | 49*
COC(=O)/C(C#N)=C1/C=Cc2ccccc2N1C | -34 | 60* | -4 | 9 | -10
COc1cc(/C=N/NC(=O)c2ccc3c(c2)OCCO3)c(Br)c(Br)c1O | 4 | 65* | -15 | 28 | 13
SMILES | OX1R antag-1 | OX1R antag-2 | CHO parental Ca | TAAR1 ag | TAAR1 antag
COc1ccc(NC2=C(NCCO)C(=O)c3ccccc3C2=O)cc1 | 1 | 23 | -3 | 3 | -5
Cc1cnc(NC(=O)c2ccc3ncsc3c2)s1 | x | x | x | 1 | 4
Cc1ccc2nc(-c3ccc(F)cc3)c(Cc3ccsc3)n2c1 | x | x | x | 0 | -4
CCOC(=O)C1CCN(C(=O)c2ccc(OCC(=O)Nc3cccc(C(F)(F)F)c3)c(OC)c2)CC1 | 45* | 14 | 45* | 7 | 15
CC(=O)c1c(O)c2ccccc2n(C)c1=O | -6 | 19 | -16 | 2 | -23
C=CCSc1nnc2c(n1)OC(c1cccnc1)N(C(C)=O)c1ccccc1-2 (stereo not given) | -18 | 39 | -11 | 8 | -4
COc1ccc(C(=O)Nc2ccc(N3CCN(Cc4ccccc4)CC3)cc2)cc1 | -5 | 15 | -12 | 8 | 12
Cc1ccc2nc3c(cc(C(N)=S)c(=N)n3CCCOC(C)C)c(=O)n2c1 | -32 | 47* | -34 | 8 | 0
CCOC(=O)c1ccccc1OCc1cc(/C=N/NC(=O)c2cccnc2)ccc1OC | -20 | 23 | -8 | 17 | 81*
COc1ccc(Cl)cc1NC(=O)CN(C)C1CCCCC1 | -27 | 19 | -27 | 8 | 4
CCn1c(=O)c(C(=O)NNC(=O)c2ccccc2Br)c(O)c2ccccc21 | -28 | 24 | -14 | 46* | 8
COc1ccc(N(C)S(=O)(=O)c2cccc(C(=O)Nc3nc(C)cs3)c2)cc1 | -18 | -1 | -12 | 14 | 37
Cc1cc(C)cc(SCc2noc(C(=O)NCCCN3CCOCC3)c2C(=O)NCCCN2CCOCC2)c1 | -23 | 6 | -16 | 2 | 3
COc1ccccc1OCC(=O)N(Cc1nc(-c2ccc(Cl)cc2)no1)C(C)C | -24 | 21 | -12 | -2 | 3
O=S(=O)(O)c1cccc2c(N=Nc3ccc(O)c4ncccc34)cccc12 | -1 | -6 | 4 | x | x
CC(=O)Nc1ccc(NC2=CC(=O)c3ccccc3C2=O)cc1 | -21 | 25 | -9 | 3 | -4
O=C(CCl)NC1(C(F)(F)F)C(=O)Nc2c1c(=O)[nH]c(=O)n2-c1ccccc1 (stereo not given) | -8 | 0 | 0 | 0 | -42
Cc1cccc(C(=O)N2CCN(c3ccc([N+](=O)[O-])c(N4CCOCC4)c3)CC2)c1 | -61 | 75* | -10 | 2 | 14
COc1ccc(-c2coc3c(C(=O)Nc4cc(OC)c(OC)c(OC)c4)cccc23)c(C)c1 | x | x | x | 1 | 63*
CSc1ncnc2c1ccn2CC(=O)Nc1ccc(C)c(C)c1 | -18 | 2 | -11 | 43* | 14
Cc1ccccc1C(=O)NC1CCCCN(C)C1=O (stereo not given) | x | x | x | 1 | 0
CSc1nsc(N/N=C/c2ccc3c(c2)OCO3)c1C#N | 8 | 41* | 12 | 6 | 16
Cc1ccn(CCNC(=O)C2CCC(=O)N(CCc3ccc(Cl)cc3)C2)n1 (stereo not given) | -7 | 13 | -4 | 2 | -12
Nc1ccc(O)c([N+](=O)[O-])c1 | -10 | 49* | 5 | 0 | -4
CCOCCc1c(O)nc(SCC)[nH]c1=O | 0 | -1 | -6 | 0 | -9
CCOc1cccc(NC(=O)c2ccc(S(=O)(=O)N(C)C)cc2)c1 | -9 | 12 | -6 | 3 | -8
O=C(NCCCO)/C(=C/c1ccc(-c2cccc([N+](=O)[O-])c2)o1)NC(=O)c1ccccc1 | -14 | 51* | -7 | 1 | 11
